Assay results reported in ChEMBL document CHEMBL1134294, “A prodrug form of a Plasmodium falciparum glutathione reductase inhibitor conjugated with a 4-anilinoquinoline” (J Med Chem, 2001).
Calls of active or inactive are those of the source. No cut-off for these calls is given here.

Tests used:
[1] = Susceptibility of compound to hydrolysis at 37 degrees C at pH 5.0 acetate medium; assay type: ADME
Procedure, shortened: (§1)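 Prodrug (100 μM final, from 1 mM stock in 10% aqueous DMSO) is incubated at 37 °C in pH 7.4 phosphate buffer (150 mM NaCl, 4 mM NaH₂PO₄, 25 mM NaHCO₃) or pH 5.0 acetate (150 mM NaCl, 10 mM NaOAc). Half-life of ester disappearance is found by HPLC as the mean of two determinations.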

[2] = Susceptibility of compound to hydrolysis at 37 degrees C at pH 7.4 phosphate buffer; assay type: ADME; procedure, shortened: as §1
[3] = target: T1, Glutathione reductase, mitochondrial (Homo sapiens) (UniProt P00390); assay: In vitro inhibition of human Glutathione Reductase; Not active
T1 sequence (whole entry): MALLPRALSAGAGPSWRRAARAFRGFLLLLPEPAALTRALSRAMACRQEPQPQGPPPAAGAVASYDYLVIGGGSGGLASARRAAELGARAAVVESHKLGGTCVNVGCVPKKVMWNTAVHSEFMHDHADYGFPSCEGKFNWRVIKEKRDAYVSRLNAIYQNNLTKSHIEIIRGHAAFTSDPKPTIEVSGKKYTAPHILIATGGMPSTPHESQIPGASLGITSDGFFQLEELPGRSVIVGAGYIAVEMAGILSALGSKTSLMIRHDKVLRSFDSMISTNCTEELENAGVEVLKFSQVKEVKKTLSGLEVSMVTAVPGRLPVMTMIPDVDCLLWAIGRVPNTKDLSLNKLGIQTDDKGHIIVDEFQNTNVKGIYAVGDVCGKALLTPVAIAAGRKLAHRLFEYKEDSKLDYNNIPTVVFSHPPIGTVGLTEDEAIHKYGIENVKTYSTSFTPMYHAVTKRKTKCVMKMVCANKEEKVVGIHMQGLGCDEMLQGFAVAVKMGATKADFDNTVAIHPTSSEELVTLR
Procedure, shortened: (§2)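 Recombinant purified GR (about 5 mU/ml) with 100 μM NADPH in 47 mM potassium phosphate, 200 mM KCl, 1 mM EDTA, pH 6.9, at 25 °C. Enzyme, NADPH and inhibitor are premixed and the reaction is started with 100 μM GSSG. NADPH loss is read at 340 nm. IC50 is taken from increasing inhibitor concentrations in 1% final DMSO, run in duplicate.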

Plasmodium falciparum [4] = assay: Effective dose against chloroquine-resistant Plasmodium falciparum FcB1R; assay type: functional
Procedure, shortened: (§3)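 Asynchronous cultures in human erythrocytes (0.5% parasitemia, 1% hematocrit) received serially diluted drug, DMSO ≤0.1%. After 24 h at 37 °C, 0.5 μCi [3H]hypoxanthine was added and incubation continued another 24 h. Growth inhibition was taken versus drug-free control, ED50 read from the concentration–response curve, and reported as mean of ≥3 independent experiments.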

[5] = target: Glutathione reductase (Plasmodium falciparum 3D7) (UniProt O15770); assay: In vitro inhibition of Plasmodium falciparum Glutathione Reductase; Not active; details: Plasmodium falciparum FcB1; procedure, shortened: as §2
Plasmodium falciparum [6] = assay: In vitro efficacy for chloroquine-resistant Plasmodium falciparum W2; assay type: functional; details: read-out: ED50 (the source's name); procedure, shortened: as §3
Plasmodium falciparum [7] = assay: In vitro efficacy for chloroquine-resistant Plasmodium falciparum FcB1; assay type: functional; details: read-out: ED50 (the source's name); procedure, shortened: as §3
Plasmodium falciparum [8] = assay: In vitro efficacy for chloroquine-resistant Plasmodium falciparum K1; assay type: functional; details: read-out: ED50 (the source's name); procedure, shortened: as §3
Plasmodium falciparum [9] = assay: In vitro efficacy for chloroquine-sensitive Plasmodium falciparum D6; details: read-out: ED50 (the source's name)
Plasmodium falciparum [10] = assay: In vitro efficacy for chloroquine-sensitive Plasmodium falciparum F32; details: read-out: ED50 (the source's name)
Plasmodium falciparum [11] = assay: In vitro efficacy for chloroquine-sensitive Plasmodium falciparum Thai; details: read-out: ED50 (the source's name)
[12] = Susceptibility of compound to hydrolysis at 37 degrees C for RPMI-10% human serum; assay type: ADME; details: RPMI with 10% human serum
Procedure, shortened: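 Prodrug (100 μM final, from 1 mM stock in 10% aqueous DMSO) is held in RPMI with 10% human serum at 37 °C and sampled from 0 to 77.5 h. Samples are mixed with EtOH plus internal reference, centrifuged, and the supernatant is analysed by HPLC. Half-life of ester disappearance is the mean of two determinations.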

[13] = target: T1, Glutathione reductase, mitochondrial (Homo sapiens); assay: Competitive inhibition of human Glutathione Reductase
[14] = target: T2, Glutathione reductase, mitochondrial (Homo sapiens, UniProt P00390); assay: In vitro inhibition of human Glutathione Reductase; procedure, shortened: as §2
T2 sequence (P00390 whole entry): T1 sequence (whole entry)

Glutathione reductase = Glutathione reductase (Plasmodium falciparum 3D7, UniProt O15770); assay: In vitro inhibition of Plasmodium falciparum Glutathione Reductase; set-up: species or system FcB1; procedure, shortened: as §2
[15] = target: Glutathione reductase (Plasmodium falciparum 3D7) (UniProt O15770); assay: Competitive inhibition of Plasmodium falciparum Glutathione Reductase; details: Plasmodium falciparum FcB1
[16] = read-out: ED50 (the source's name)

Chain of Glutathione reductase (Plasmodium falciparum 3D7) (O15770 whole entry): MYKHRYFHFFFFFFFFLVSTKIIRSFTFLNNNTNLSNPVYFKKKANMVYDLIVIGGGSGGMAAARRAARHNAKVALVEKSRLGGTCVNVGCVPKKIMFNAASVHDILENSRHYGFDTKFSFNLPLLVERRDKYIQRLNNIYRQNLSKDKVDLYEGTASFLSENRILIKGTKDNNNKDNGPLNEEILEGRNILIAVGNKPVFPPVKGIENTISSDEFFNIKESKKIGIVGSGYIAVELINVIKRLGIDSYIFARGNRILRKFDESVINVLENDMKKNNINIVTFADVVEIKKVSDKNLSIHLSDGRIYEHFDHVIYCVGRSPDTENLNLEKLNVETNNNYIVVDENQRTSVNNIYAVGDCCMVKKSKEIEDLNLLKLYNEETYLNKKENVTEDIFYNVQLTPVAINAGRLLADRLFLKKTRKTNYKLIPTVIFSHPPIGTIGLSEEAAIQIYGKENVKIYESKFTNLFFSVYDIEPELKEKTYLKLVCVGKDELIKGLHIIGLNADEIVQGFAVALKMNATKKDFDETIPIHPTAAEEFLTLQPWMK
Chain of Glutathione reductase (O15770 whole entry): as above

CCCC(=O)OCOC(=O)CCCCCC1=C(C)C(=O)c2ccccc2C1=O
half-life [1]: 0.5 h
half-life [2]: 1 h
NA [3]: inactive
EC50 (Plasmodium falciparum [4]; [16]): 22.4 µM
NA [5]: inactive

CCN(CC)CCCC(C)Nc1ccnc2cc(Cl)ccc12 (stereo not drawn) [CHLOROQUINE]
EC50 (Plasmodium falciparum [6]): 0.175 µM
EC50 (Plasmodium falciparum [7]): 0.126 µM
EC50 (Plasmodium falciparum [8]): 0.183 µM
EC50 (Plasmodium falciparum [9]): 0.054 µM
EC50 (Plasmodium falciparum [10]): 0.019 µM
EC50 (Plasmodium falciparum [11]): 0.0143 µM

CC1=C(CCCCC(=O)OCc2cc(NC(=O)CN3CCCCC3)cc(Nc3ccnc4cc(Cl)ccc34)c2)C(=O)c2ccccc2C1=O
EC50 (Plasmodium falciparum [4]; [16]): 47 µM

COC(=O)CCCCCC1=C(C)C(=O)c2ccccc2C1=O
half-life [1]: 0.5 h
half-life [2]: 1 h
half-life [12]: > 3 h
NA [3]: inactive
EC50 (Plasmodium falciparum [4]; [16]): 10.8 µM
NA [5]: inactive

CC1=C(CCCCCC(=O)OCOC(=O)C(C)(C)C)C(=O)c2ccccc2C1=O
half-life [1]: 1 h
half-life [2]: 2 h
NA [3]: inactive
EC50 (Plasmodium falciparum [4]; [16]): 24.1 µM
NA [5]: inactive

CCN(CCCC(C)Nc1ccnc2cc(Cl)ccc12)CCOC(=O)CCCCCC1=C(C)C(=O)c2ccccc2C1=O (stereo not drawn)
half-life [1]: > 80 h
half-life [2]: > 80 h
half-life [12]: > 80 h
EC50 (Plasmodium falciparum [4]; [16]): 0.107 µM

CC1=C(CCCCCNC(=O)OCc2cc(NC(=O)CN3CCCCC3)cc(Nc3ccnc4cc(Cl)ccc34)c2)C(=O)c2ccccc2C1=O
EC50 (Plasmodium falciparum [4]; read-out: ED50): 0.144 µM

CC1=C(CCCCC(=O)O)C(=O)c2ccccc2C1=O
Ki.c [13]: 1.8
IC50 [14]: 2.7 µM
EC50 (Plasmodium falciparum [4]; [16]): 2.8 µM
IC50 (Glutathione reductase): 4 µM
Ki.c [15]: 3.1 µM
